This passage reports IC50, inhibition and Activity results from ChEMBL document CHEMBL4270482, “Cytotoxic Fusicoccane-Type Diterpenoids from Streptomyces violascens Isolated from Ailuropoda melanoleuca Feces” (J Nat Prod, 2017).

Counter-ions that a name gives are not always drawn. The source made the active and inactive calls. The rule behind the calls is not given here.

Test [1] concerns HCT-116. Briefly: Cytotoxicity against human HCT116 cells assessed as inhibition of growth incubated for 72 hrs by MTT assay. It counts as functional, cell-based. The conditions noted are these: HCT-116, 72 h. Summed up: (§1)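 Cells grown in RPMI-1640 or DMEM with 10% heat-inactivated FBS. Exposed to six concentrations (100, 33, 10, 3.3, 1.0, 0.33 μM) for 72 h at 37 °C. MTT (5 mg/mL, 10 μL) added for 4 h, then medium removed and DMSO added, absorbance read at 570 nm. IC50 is the concentration giving 50% lower absorbance than control. Mean ± SD of three independent experiments; adriamycin positive control.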

Test [2] has as its system NCI-H460. Briefly: Cytotoxicity against human NCI-H460 cells assessed as inhibition of growth at 200 uM incubated for 72 hrs by MTT assay. To be noted: for inhibition at 200 µM: NCI-H460, 72 h. In kind it is functional.
The subject of test [3] is HeLa. As to the kind of experiment: Cytotoxicity against human HeLa cells assessed as inhibition of growth at 200 uM incubated for 72 hrs by MTT assay. It counts as functional. A general note: Tetrazolium assays rely on reduction of a dye to a coloured formazan, in cell work by metabolically active cells.
The test system of test [4] is HeLa. Briefly: Cytotoxicity against human HeLa cells assessed as inhibition of growth incubated for 72 hrs by MTT assay. It counts as functional, cell-based. Summed up:
as §1

For test [5], the system named is BGC-823. As to the kind of experiment: Cytotoxicity against human BGC823 cells assessed as inhibition of growth incubated for 72 hrs by MTT assay. It counts as functional, cell-based. The conditions noted are these: BGC-823, 72 h. Summed up: as §1
For test [6], the system named is NCI-H460. Briefly: Cytotoxicity against human NCI-H460 cells assessed as inhibition of growth incubated for 72 hrs by MTT assay. It counts as functional, cell-based. The conditions noted are these: NCI-H460, 72 h. In outline:
as §1

In test [7] the test system is SMMC-7721. Briefly: Cytotoxicity against human SMMC7721 cells assessed as inhibition of growth incubated for 72 hrs by MTT assay. The conditions noted are these: SMMC-7721, 72 h. In kind it is functional, cell-based. In outline:
as §1

For test [8], the system named is SMMC-7721. Briefly: Cytotoxicity against human SMMC7721 cells assessed as inhibition of growth at 200 uM incubated for 72 hrs by MTT assay. In kind it is functional. The conditions noted are these: for inhibition at 200 µM: SMMC-7721, 72 h.
Test [9] relates to HCT-116. Briefly: Cytotoxicity against human HCT116 cells assessed as inhibition of growth at 200 uM incubated for 72 hrs by MTT assay. The conditions noted are these: for inhibition at 200 µM: HCT-116, 72 h. It counts as functional.
Test [10] deals with BGC-823. As to the kind of experiment: Cytotoxicity against human BGC823 cells assessed as inhibition of growth at 200 uM incubated for 72 hrs by MTT assay. It counts as functional. To be noted: for inhibition at 200 µM: BGC-823, 72 h.
The subject of test [11] is SMMC-7721. Briefly: Cytotoxicity against human SMMC7721 cells assessed as inhibition of growth at 0.6 to 5.5 uM incubated for 24 hrs by MTT assay. In kind it is functional, cell-based. Summed up:
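SMMC7721 viability measured by MTT after exposure to 0, 0.61, 1.83, 5.49 or 16.5 μM for 0, 24, 48 and 72 h. Vehicle-treated cells served as control. Mean ± SD, n = 3.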

Test [12] deals with Matrix metalloproteinase-9 (Homo sapiens) (UniProt P14780). Briefly: Inhibition of MMP9 activity in human SMMC7721 cells incubated for 24 hrs by gelatin zymography. In kind it is cell-based. Summed up:
(§2)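 SMMC7721 cells (2 × 10^5/well) treated with 0.61, 1.83 or 5.49 μM for 24 h. Culture supernatants run on 10% SDS-PAGE containing 0.1% gelatin. Gels washed in 2.5% Triton X-100 (three 1-h washes), then incubated 36 h at 37 °C in 50 mM Tris-HCl, 10 mM CaCl2, 1 μM ZnCl2, 0.2 M NaCl, pH 7.6. Coomassie R250 stain; bands at 72 kDa (MMP-2) and 92 kDa (MMP-9) quantified by densitometry. Mean ± SD, n = 3.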

The subject of test [13] is SMMC-7721. As to the kind of experiment: Inhibition of cell adhesion of human SMMC7721 cells at 0.61 to 5.49 uM incubated for 1 hr by matrigel based assay. In kind it is functional. In outline: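 Wells coated overnight with Matrigel in 0.5% serum-free RPMI-1640, blocked with 2% BSA for 30 min and washed with PBS. SMMC7721 cells (2 × 10^4/well) added with 0.61, 1.83 or 5.49 μM and left to adhere for 1 h. Medium removed, 0.2% crystal violet applied for 10 min, dye dissolved in DMSO, OD read at 540 nm. Mean ± SD, n = 3.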

Test [14] deals with SMMC-7721. Briefly: Inhibition of MMP9 protein expression in human SMMC7721 cells at […] to 5.49 uM incubated for 24 hrs by Western blot analysis. In kind it is functional, cell-based. In outline:
(§3)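 SMMC7721 cells (5 × 10^5/well) treated with 0.61, 1.83 or 5.49 μM for 24 h, then lysed in RIPA buffer with protease inhibitors for 40 min on ice. Protein (60 μg) resolved on 10% SDS-PAGE and transferred to PVDF. Probed with MMP-2 or MMP-9 primary antibody and peroxidase-conjugated secondary, detected by chemiluminescence, normalized to GAPDH.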
In general terms: A western blot detects proteins with antibodies after separation by electrophoresis.

Test [15] relates to SMMC-7721. As to the kind of experiment: Inhibition of cell migration of human SMMC7721 cells incubated for 24 hrs by H and E staining based transwell chamber assay. It counts as functional. In outline: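 Transwell migration: 4 × 10^5 SMMC7721 cells in RPMI-1640 with 0.1% FBS plus 0.61, 1.83 or 5.49 μM placed in upper chamber; lower chamber held RPMI-1640 with 10% FBS. Cells on the lower membrane surface fixed in paraformaldehyde for 30 min and stained with H&E for 5 min. Methods give 6 h, legend gives 24 h. Vehicle control; mean ± SD, n = 3.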

For test [16], the target named is 72 kDa type IV collagenase (Homo sapiens) (UniProt P08253). As to the kind of experiment: Inhibition of MMP2 activity in human SMMC7721 cells incubated for 24 hrs by gelatin zymography. It counts as cell-based. In outline:
as §2

Test [17] deals with SMMC-7721. Briefly: Inhibition of MMP2 protein expression in human SMMC7721 cells at […] to 5.49 uM incubated for 24 hrs by Western blot analysis. It counts as functional, cell-based. In outline: as §3
Test [18] has as its system SMMC-7721. As to the kind of experiment: Inhibition of MMP2 gene expression in human SMMC7721 cells at […] to 5.49 uM incubated for 24 hrs by real-time PCR analysis. It counts as functional, cell-based. Summed up:
(§4)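 SMMC7721 cells (5 × 10^5/well) treated with 0.61, 1.83 or 5.49 μM for 24 h. Total RNA analysed by SYBR Green qPCR using MMP-2 and MMP-9 specific primers. Cycling: 95 °C for 10 min, then 44 cycles of 95 °C 10 s, 60 °C 20 s, 72 °C 20 s. GAPDH internal control.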
For orientation: In qPCR the cycle at which signal appears reflects the starting amount.

Test [19] concerns SMMC-7721. As to the kind of experiment: Inhibition of MMP9 gene expression in human SMMC7721 cells at […] to 5.49 uM incubated for 24 hrs by real-time PCR analysis. It counts as functional, cell-based. In outline: as §4

72 kDa type IV collagenase (Homo sapiens), sequence (P08253 110-660 limits assumed): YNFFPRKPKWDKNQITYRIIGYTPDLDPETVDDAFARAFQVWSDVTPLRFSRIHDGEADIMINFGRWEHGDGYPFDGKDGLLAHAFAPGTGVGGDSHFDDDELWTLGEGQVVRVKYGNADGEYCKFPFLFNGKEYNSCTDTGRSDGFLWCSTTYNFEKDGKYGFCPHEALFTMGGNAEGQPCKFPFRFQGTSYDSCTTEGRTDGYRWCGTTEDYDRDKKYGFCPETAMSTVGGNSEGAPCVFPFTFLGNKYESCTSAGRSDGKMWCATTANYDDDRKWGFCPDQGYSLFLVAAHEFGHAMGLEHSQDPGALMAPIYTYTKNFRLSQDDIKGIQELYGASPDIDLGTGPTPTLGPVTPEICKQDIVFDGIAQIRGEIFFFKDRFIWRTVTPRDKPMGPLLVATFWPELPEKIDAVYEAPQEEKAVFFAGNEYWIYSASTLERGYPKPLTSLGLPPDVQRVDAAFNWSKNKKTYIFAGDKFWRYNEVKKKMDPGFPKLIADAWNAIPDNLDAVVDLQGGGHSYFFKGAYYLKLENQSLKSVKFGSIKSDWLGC
Matrix metalloproteinase-9 (Homo sapiens), sequence (P14780 whole entry): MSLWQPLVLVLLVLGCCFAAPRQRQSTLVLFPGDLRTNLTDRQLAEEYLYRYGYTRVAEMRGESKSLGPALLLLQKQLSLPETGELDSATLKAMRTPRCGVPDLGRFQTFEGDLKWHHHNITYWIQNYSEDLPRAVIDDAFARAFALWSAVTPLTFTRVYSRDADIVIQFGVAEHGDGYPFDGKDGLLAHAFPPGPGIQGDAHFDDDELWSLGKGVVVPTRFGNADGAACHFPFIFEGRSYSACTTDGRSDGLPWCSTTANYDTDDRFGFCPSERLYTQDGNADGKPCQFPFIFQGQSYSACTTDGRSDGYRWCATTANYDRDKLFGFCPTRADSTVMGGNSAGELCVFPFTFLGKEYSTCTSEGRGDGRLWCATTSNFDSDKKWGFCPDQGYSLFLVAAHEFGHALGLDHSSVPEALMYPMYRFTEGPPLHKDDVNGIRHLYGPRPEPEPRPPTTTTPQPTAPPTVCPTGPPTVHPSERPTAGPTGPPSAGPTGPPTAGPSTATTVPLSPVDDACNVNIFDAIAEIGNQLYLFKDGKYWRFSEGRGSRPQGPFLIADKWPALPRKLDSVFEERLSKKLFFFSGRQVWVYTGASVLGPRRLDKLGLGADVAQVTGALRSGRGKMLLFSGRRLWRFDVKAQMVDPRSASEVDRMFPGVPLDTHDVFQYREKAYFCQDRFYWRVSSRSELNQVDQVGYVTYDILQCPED

Broadly, the IC50 is the concentration at which inhibition is half-maximal. As a reminder, the inhibition is the share of the control response that was lost under treatment. For the compound `CC(C)[C@H]1C[C@@H](O)[C@]2(C)C[C@@H]3[C@H](CO)C[C@@H](O)[C@H]3[C@@](C)(O)C/C=C/12`, the IC50 in test [1], in [4], in [5], in test [6] and in test [7] was more than 100 µM in each case. In addition, the inhibition at 200 µM in test [2], in test [3], in test [8], in test [9] and in test [10] was 50% each time.

On to `CCCC(=O)[C@@H](C)[C@H]1O[C@@](O)([C@H](C)C(=O)OC[C@H](C)[C@H]2CC[C@]3(C)C[C@@H]4[C@H](CO)C[C@@H](O)[C@H]4[C@@](C)(O)C/C=C/23)[C@H](C)C[C@H]1C`, for which the concentration for half-maximal inhibition (IC50) in [1] stood at 5.8 µM; in [4], 7.6 µM; in test [5], 10.5 µM; in test [6] it was 3.5 µM; in test [7], 9.6 µM. The outcome in test [11] was inactive. For the same compound, the inhibition result in test [12], in test [15], in [16], in test [18] and in test [19] was “Dose-dependent effect” each time. Further, the inhibition entry in [13], in test [14] and in test [17] was “Active” throughout.

In the case of `COc1cccc2c1C(=O)c1c(O)c3c(c(O)c1C2=O)C[C@@](O)(C(=O)CO)C[C@@H]3O[C@H]1C[C@H](N)[C@H](O)[C@H](C)O1` [DOXORUBICIN HYDROCHLORIDE], the IC50 in test [1] was 1.4 µM; in test [5], 1.5 µM; in test [6], 1 µM; in test [7], 2.2 µM.

Take `CC(C)[C@H]1CC[C@]2(C)C[C@@H]3[C@H](CO)C[C@@H](O)[C@H]3[C@@](C)(O)C/C=C/12`: the IC50 in [1], in test [4], in test [5], in [6] and in test [7] was more than 100 µM throughout. The inhibition at 200 µM in test [2], in [3], in test [8], in test [9] and in test [10] was 90% throughout.

Regarding `CC(C)[C@@]1(O)CC[C@]2(C)C[C@@H]3[C@H](CO)C[C@@H](O)[C@H]3[C@@](C)(O)C/C=C\21`, the IC50 in test [1], in [4], in [5], in test [6] and in [7] was more than 100 µM in each case. Moreover, the inhibition result in test [2], in [3], in [8], in [9] and in test [10] was “inactive” each time.

Take `CC(C)[C@H]1C[C@H](O)[C@]2(C)C[C@@H]3[C@H](CO)C[C@@H](O)[C@H]3[C@@](C)(O)C/C=C/12`: the IC50 in [1], in test [4], in [5], in [6] and in test [7] was more than 100 µM in each case. The inhibition at 200 µM in test [2], in [3], in [8], in test [9] and in [10] was 50% in each case.

Turning to `CCC(=O)[C@@H](C)[C@H]1O[C@@](O)([C@H](C)C(=O)OC[C@H](C)[C@H]2CC[C@]3(C)C[C@@H]4[C@H](CO)C[C@@H](O)[C@H]4[C@@](C)(O)C/C=C/23)[C@H](C)C[C@H]1C`, the 50% inhibitory concentration (IC50) in [1] amounted to 6.7 µM; in test [4] it was 6.7 µM; in [5], 7 µM; in [6] it was 4.1 µM; in test [7], 8.9 µM.

With `CCC(=O)[C@@H](C)[C@H]1O[C@@](O)([C@@H](C)C(=O)OC[C@H](C)[C@H]2CC[C@]3(C)C[C@@H]4[C@H](CO)C[C@@H](O)[C@H]4[C@@](C)(O)C/C=C/23)[C@H](C)C[C@H]1C`, the IC50 was determined as 8 µM in test [1]; 9.3 µM in [4]; 9.5 µM in test [5]; 6.1 µM in test [6]; 14.1 µM in test [7].
